Dynein cargo inh: blocks dynein driven cargo transport along microtubules; AID 1381; hit rate 0.47% among 220,000; z-score, hits read low; 3617.4 mouse cells, GR-EGFP nuclear translocation imaging; test concentration mostly 20 µM; stimulated with dexamethasone, 1 µM; active compounds read low;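 active = plate z-score of nuclear minus cytoplasmic receptor signal below a set negative limit, without overly bright fluorescence or cell loss, cut at about -3.5 in these data, passing the limit was not always enough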;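 note: z-score of nuclear minus cytoplasmic ring GR-EGFP intensity difference per well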
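Buffer or medium: tet-free medium with charcoal-stripped serum / Also added: dexamethasone agonist, 1.0 µM final, for 30 min / Timing: induction 48 h, compound 1 h, agonist 30 min / Measured by: high-content fluorescence imaging after fixation / Read-out: nuclear-to-cytoplasmic GR-EGFP distribution per well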
TLR4-MyD88 BLA: TLR4-MyD88 interaction inhibition in cells; O00206+Q99836; HeLa CL3-4 TLR4/MyD88 BLA complementation, FRET ratio; inhibition, % at 8.4 µM; hit rate 0.18% among 200,000; AID 861; in the data active = inhibition above about 25%;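 note: 0% = vehicle and 100% = reference inhibitor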
Target sequence (O00206 whole entry, looked up): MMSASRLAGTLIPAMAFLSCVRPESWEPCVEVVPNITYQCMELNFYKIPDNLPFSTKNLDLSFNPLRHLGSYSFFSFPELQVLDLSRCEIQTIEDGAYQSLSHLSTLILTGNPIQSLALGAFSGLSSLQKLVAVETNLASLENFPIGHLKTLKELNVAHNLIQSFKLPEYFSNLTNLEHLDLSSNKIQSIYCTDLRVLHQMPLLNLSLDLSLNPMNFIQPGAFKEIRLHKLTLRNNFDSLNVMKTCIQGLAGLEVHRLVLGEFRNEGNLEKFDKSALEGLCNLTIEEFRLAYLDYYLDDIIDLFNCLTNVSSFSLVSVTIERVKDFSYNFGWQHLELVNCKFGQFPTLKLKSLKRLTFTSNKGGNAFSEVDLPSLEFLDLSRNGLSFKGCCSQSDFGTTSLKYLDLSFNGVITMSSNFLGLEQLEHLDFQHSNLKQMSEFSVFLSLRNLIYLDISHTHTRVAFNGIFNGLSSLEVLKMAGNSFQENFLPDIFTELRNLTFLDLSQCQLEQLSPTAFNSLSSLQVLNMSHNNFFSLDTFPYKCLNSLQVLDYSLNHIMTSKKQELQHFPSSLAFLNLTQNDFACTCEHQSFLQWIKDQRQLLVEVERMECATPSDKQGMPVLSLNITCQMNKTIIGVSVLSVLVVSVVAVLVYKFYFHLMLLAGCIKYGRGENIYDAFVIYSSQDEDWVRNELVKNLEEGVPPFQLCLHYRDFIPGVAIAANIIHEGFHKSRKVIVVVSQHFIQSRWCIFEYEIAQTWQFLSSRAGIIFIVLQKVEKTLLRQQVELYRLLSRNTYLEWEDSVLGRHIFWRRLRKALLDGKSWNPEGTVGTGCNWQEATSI
Target sequence (Q99836 whole entry, looked up): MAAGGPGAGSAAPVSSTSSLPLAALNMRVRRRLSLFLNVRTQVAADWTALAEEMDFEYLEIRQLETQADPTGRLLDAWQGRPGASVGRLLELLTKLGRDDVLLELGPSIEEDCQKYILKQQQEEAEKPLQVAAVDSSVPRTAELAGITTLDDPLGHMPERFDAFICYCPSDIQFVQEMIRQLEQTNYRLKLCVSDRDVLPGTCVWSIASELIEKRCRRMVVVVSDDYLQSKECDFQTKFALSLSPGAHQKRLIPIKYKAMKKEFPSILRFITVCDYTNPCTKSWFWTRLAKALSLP
ABHD5 PLIN5 PPI: blocks binding of human ABHD5 to perilipin-5; Split G. princeps luciferase complementation, luminescence, 4 h; inhibition, % at 4 µM; hit rate 0.78% among 360,000;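 active = inhibition above the mean inhibition across every tested compound plus 3 SD, cut at about 22% in these data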;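 note: 0% = DMSO only wells and the 100% control is not disclosed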
NOD2 RIPK2 PPI: NOD2-RIPK2 protein interaction inhibition. O43353. CHO BLA complementation NOD2-RIPK2, CCF4 ratio. inhibition, % at 4.98 µM. hit rate 0.38% among 360,000; in the data active = inhibition above about 21%;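 note: 0% = vehicle only and 100% = reference blocker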
TLR9-MyD88 block: TLR9-MyD88 interaction inhibition; Q9NR96+Q99836; hit rate 0.21% among 340,000; inhibition, % at 4.98 µM; CHO BLA complementation TLR9-MyD88, CCF4 FRET ratio;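 active = inhibition above the mean over all tested compounds plus 3 SD, cut at about 21% in these data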;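 note: 0% = DMSO only wells and 100% = clavulanate BLA inhibitor control wells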
B2AR ag: agonists of human beta-2 adrenergic receptor inducing internalization; P07550; Am2.2-beta2AR cells, FAP receptor internalization, flow cytometry; response, % (test concentration not listed); hit rate 0.43% among 340,000; AID 504454;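 active = response above a set limit, near 3 SD of response in nonfluorescent compounds, cut at about 42% in these data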
TLR9-MyD88 cf: TLR9-MyD88 interaction inhibition, confirmation | shares compounds with TLR9-MyD88 block | CHO TLR9/MyD88 BLA complementation, CCF4 FRET ratio | inhibition, % at 4.98 µM | hit rate 51% among 680 | AID 540250;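 active = mean inhibition across three repeats above about 21% taken from the earlier screen, limit read from the data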;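 note: blue over green emission ratio reports constitutive TLR9 MyD88 association via BLA complementation; 0% = DMSO vehicle wells and 100% = clavulanate BLA inhibitor wells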
BLA counter-1: beta-lactamase reporter inhibition, counter-screen artifact | hit rate 7% among 680 | inhibition, % at 4.98 µM | shares compounds with TLR9-MyD88 block | CHO-BLA cells, CCF4 FRET ratio, BLA reporter;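 active = mean inhibition above a 50% cutoff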;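 note: counterscreen of TLR9-MyD88 hits on CMV-driven BLA in CHO-K1 cells; 0% = DMSO alone and 100% = clavulanate blocking BLA; higher means less blue over green ratio so more BLA blockade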
TLR9 CHO tox: CHO cell toxicity counter-screen for TLR9-MyD88 inhibitors | shares compounds with TLR9-MyD88 block | TLR9-MyD88 CHO cells cytotoxicity, luminescence | inhibition, % at 4.98 µM | hit rate 39% among 680 | AID 588336; in the data active = inhibition above about 11%
ABHD5-PLIN5 conf: ABHD5-PLIN5 interaction inhibition, confirmed. inhibition, % at 4 µM. hit rate 67% among 2,200. shares compounds with ABHD5 PLIN5 PPI. biochemical ABHD5-PLIN5 interaction, luminescence; in the data active = inhibition above about 23%;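 note: 0% = DMSO vehicle wells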
HNF4 split-luc: active in HNF4 split-luciferase counter-screen for ABHD5-PLIN5 inhibitors; shares compounds with ABHD5 PLIN5 PPI; hit rate 77% among 2,200; HNF4 dimerization, luminescence, biochemical; inhibition, % at 4 µM;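 active = mean inhibition across replicate wells exceeding the computed hit threshold, cut at about 13% in these data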;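 note: light from luciferase halves that rejoin when HNF4 fusion proteins dimerize; 0% = DMSO only wells and the 100% control is not given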
NOD2-RIPK2 conf: confirmation of human NOD2-RIPK2 interaction inhibitors; shares compounds with NOD2 RIPK2 PPI; inhibition, % at 4.98 µM; hit rate 70% among 1,200; CHO cells, NOD2-RIPK2 BLA complementation, CCF4 FRET;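 active = mean inhibition across replicates above a set limit taken from the earlier primary screen, cut at about 21% in these data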;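 note: 0% = DMSO-only wells and the high end = clavulanate BLA-blocked wells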
BLA counter-2: NOD2-RIPK2 counterscreen BLA reporter activity; shares compounds with NOD2 RIPK2 PPI; CHO BLA reporter, CCF4 FRET ratio; inhibition, % at 4.98 µM; hit rate 57% among 1,200; AID 624371;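 active = mean inhibition above the low-control mean inhibition plus three low-control SD, cut at about 11% in these data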;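 note: 0% = DMSO only wells and 100% = clavulanate high control wells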
Numbers without * were called inactive. A selection: hits, their analogues and other compounds. The true share with any hit is near 1.6%.

For CCOc1ccccc1NC(=O)/C(C#N)=C/c1c(C)nn(-c2ccc(F)cc2)c1Cl the results were Dynein cargo inh -0.0274, TLR4-MyD88 BLA -0.5, ABHD5 PLIN5 PPI 2.2, NOD2 RIPK2 PPI -4.1, TLR9-MyD88 block 6.8 and B2AR ag 3.5.
COC(=O)C1=C(C)N(Cc2ccccc2)C(=NCCc2cccnc2)N[C@H]1c1ccccc1 was read as ABHD5 PLIN5 PPI 13.6, NOD2 RIPK2 PPI 3.4, TLR9-MyD88 block 4.4 and B2AR ag 19.0.
Screening O=C1N/C(=C/c2cccn2-c2ccc(F)cc2)C(=O)N1Cc1ccccc1 returned Dynein cargo inh 1.73, TLR4-MyD88 BLA 10.0, ABHD5 PLIN5 PPI -0.2, NOD2 RIPK2 PPI 74.6*, TLR9-MyD88 block 61.5*, B2AR ag -14.3, TLR9-MyD88 cf 51.1*, BLA counter-1 52.2*, TLR9 CHO tox 10.0, NOD2-RIPK2 conf 84.9* and BLA counter-2 88.9*.
`CCOc1ccc(C2C=C(c3ccc(C)cc3)Nc3nnnn32)cc1` (configuration not stated) gave Dynein cargo inh 0.169, TLR4-MyD88 BLA 3.2, ABHD5 PLIN5 PPI -1.7, NOD2 RIPK2 PPI 45.0*, TLR9-MyD88 block 61.7*, B2AR ag -2.2, TLR9-MyD88 cf -1.1, BLA counter-1 -3.4, TLR9 CHO tox 1.6, NOD2-RIPK2 conf -4.3 and BLA counter-2 -0.3.
Screening COc1ccc(Cn2cc(CN3CCc4onc(-c5ccccc5OC)c4C3=O)nn2)cc1 returned ABHD5 PLIN5 PPI 3.7 and NOD2 RIPK2 PPI -3.4.
CCOc1ccccc1C(=O)Oc1cc(C)[nH]c(=O)c1[N+](=O)[O-] was read as ABHD5 PLIN5 PPI -3.6, NOD2 RIPK2 PPI 97.0*, TLR9-MyD88 block 7.7, B2AR ag 5.9, NOD2-RIPK2 conf 1.2 and BLA counter-2 -0.8.
`Cc1ccc(C2=CC(c3ccc(C)cc3)n3ncnc3N2)cc1` (configuration not stated) gave ABHD5 PLIN5 PPI 4.8, NOD2 RIPK2 PPI 45.9*, TLR9-MyD88 block 25.6*, B2AR ag -10.2, TLR9-MyD88 cf 14.7, BLA counter-1 17.5, TLR9 CHO tox -4.6, NOD2-RIPK2 conf 33.1* and BLA counter-2 34.7*.
`Nc1c(C(=O)Nc2ccccc2F)sc2nc(-c3cccnc3)ccc12` gave Dynein cargo inh 0.321, ABHD5 PLIN5 PPI 3.5, NOD2 RIPK2 PPI 21.3*, TLR9-MyD88 block 38.3*, B2AR ag -1.1, TLR9-MyD88 cf 28.0*, BLA counter-1 29.5, TLR9 CHO tox 4.0, NOD2-RIPK2 conf 46.1* and BLA counter-2 63.8*.
For COc1ccccc1Cc1c(-c2ccco2)nc2c(C)cc(Br)cn12 the results were ABHD5 PLIN5 PPI 57.9*, NOD2 RIPK2 PPI 24.6*, ABHD5-PLIN5 conf 35.8*, HNF4 split-luc 40.4*, NOD2-RIPK2 conf 1.4 and BLA counter-2 -5.3.
OCCCc1nc2n(n1)C(c1ccccc1)C=C(c1ccc(F)cc1)N2 (configuration not stated) was read as Dynein cargo inh -0.189, TLR4-MyD88 BLA 5.0, ABHD5 PLIN5 PPI 1.6, NOD2 RIPK2 PPI 51.1*, TLR9-MyD88 block 39.2*, B2AR ag -3.7, TLR9-MyD88 cf 21.4*, BLA counter-1 23.5, TLR9 CHO tox 2.8, NOD2-RIPK2 conf 39.9* and BLA counter-2 45.0*.
`CCOc1c(Br)cc(Br)cc1/C=C1\SC(N)=NC1=O` gave ABHD5 PLIN5 PPI 2.8, NOD2 RIPK2 PPI 32.2*, TLR9-MyD88 block 4.4, B2AR ag 2.4, NOD2-RIPK2 conf 2.7 and BLA counter-2 -3.5.
For CCCN(CCO)CCCc1ccccc1 the results were Dynein cargo inh -0.468, TLR4-MyD88 BLA -7.7, ABHD5 PLIN5 PPI -0.3, NOD2 RIPK2 PPI -8.8, TLR9-MyD88 block -5.8 and B2AR ag -14.7.
C(=C\c1ccco1)/C1=NN(c2ccccc2)C(c2ccco2)C1 (configuration not stated) was read as Dynein cargo inh -0.221, TLR4-MyD88 BLA 15.1, ABHD5 PLIN5 PPI 33.6*, NOD2 RIPK2 PPI 21.8*, TLR9-MyD88 block -23.4, B2AR ag -10.0, ABHD5-PLIN5 conf 26.6*, HNF4 split-luc 17.5*, NOD2-RIPK2 conf 31.6* and BLA counter-2 60.1*.
For CNC(=O)c1cc(Oc2ccc(NC(=O)c3[nH]c(-c4ccccc4)c4c3C(=O)N(C)C4=O)cc2)ccn1 the results were ABHD5 PLIN5 PPI -4.8 and NOD2 RIPK2 PPI -3.5.
COc1ccc2nc(C)cc(N/N=C/c3ccc(F)cc3)c2c1 was read as ABHD5 PLIN5 PPI 8.9, NOD2 RIPK2 PPI 49.4*, TLR9-MyD88 block 23.1*, B2AR ag 25.8, TLR9-MyD88 cf 26.3*, BLA counter-1 38.4, TLR9 CHO tox 18.6*, NOD2-RIPK2 conf 67.4* and BLA counter-2 68.5*.
For O=C(c1cc(-c2cccnc2)nc2ccccc12)N1CCN(S(=O)(=O)c2ccc(Cl)s2)CC1 the results were ABHD5 PLIN5 PPI 0.1, NOD2 RIPK2 PPI -3.0, TLR9-MyD88 block -1.1 and B2AR ag 7.9.
`Nc1nc2c(s1)COc1ccccc1-2` gave Dynein cargo inh -0.523, TLR4-MyD88 BLA 15.8, ABHD5 PLIN5 PPI -2.1, NOD2 RIPK2 PPI -1.6, TLR9-MyD88 block -1.8 and B2AR ag 0.2.
For COc1ccc(C2C=C(c3ccccc3)Nc3ncnn32)cc1 (configuration not stated) the results were Dynein cargo inh -1.03, TLR4-MyD88 BLA 14.0, ABHD5 PLIN5 PPI -1.8, NOD2 RIPK2 PPI 46.0*, TLR9-MyD88 block 38.7*, B2AR ag -3.6, TLR9-MyD88 cf 4.2, BLA counter-1 7.9, TLR9 CHO tox -0.9, NOD2-RIPK2 conf -2.8 and BLA counter-2 -4.3.

Compound activity from PubChem.
